Assay results reported in ChEMBL document CHEMBL1131219, “Inhibition of human alcohol dehydrogenases by formamides” (J Med Chem, 1998).

Legend:
Alcohol dehydrogenase 1C = Alcohol dehydrogenase 1C (Homo sapiens, UniProt P00326); test: Inhibition of human alcohol dehydrogenase gamma2 activity
Summary of the method: (§1)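 Purified human isozyme in 46 mM sodium phosphate with 0.25 mM EDTA, pH 7.0, 25 °C. The varied substrate (ethanol, acetaldehyde or cyclohexanone) was chosen per enzyme, with coenzyme fixed at 0.2 mM NADH or 2.0 mM NAD+. Inhibitor varied over at least a 3-fold range, 20–25 conditions in duplicate.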

[1] = target: All-trans-retinol dehydrogenase [NAD(+)] ADH1B (Homo sapiens, UniProt P00325); test: Inhibition of human alcohol dehydrogenase beta 1 activity; summary of the method: as §1
Alcohol dehydrogenase = Alcohol dehydrogenase (Equus caballus, UniProt P00327+P00328); test: Inhibition of horse liver alcohol dehydrogenase activity
Alcohol dehydrogenase 1A = Alcohol dehydrogenase 1A (Homo sapiens, UniProt P07327); test: Inhibition of human alcohol dehydrogenase alpha activity
Summary of the method: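 Purified human α isozyme. Buffer was 46 mM sodium phosphate with 0.25 mM EDTA, pH 7.0, 25 °C; runs were also done in 33 mM phosphate/EDTA, pH 8.0. NADH 0.2 mM or NAD+ 2.0 mM held fixed. NADH change followed at 340 nm.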

[2] = target: T1, All-trans-retinol dehydrogenase [NAD(+)] ADH7 (Homo sapiens, UniProt P40394); test: Inhibition of human alcohol dehydrogenase sigma activity; summary of the method: as §1
[3] = target: All-trans-retinol dehydrogenase [NAD(+)] ADH4 (Homo sapiens, UniProt P08319); test: Inhibition of human alcohol dehydrogenase pi activity; summary of the method: as §1
[4] = target: T1, All-trans-retinol dehydrogenase [NAD(+)] ADH7; test: Inhibitory activity against human alcohol dehydrogenase sigma.; summary of the method: as §1

All-trans-retinol dehydrogenase [NAD(+)] ADH1B, sequence (P00325 whole entry): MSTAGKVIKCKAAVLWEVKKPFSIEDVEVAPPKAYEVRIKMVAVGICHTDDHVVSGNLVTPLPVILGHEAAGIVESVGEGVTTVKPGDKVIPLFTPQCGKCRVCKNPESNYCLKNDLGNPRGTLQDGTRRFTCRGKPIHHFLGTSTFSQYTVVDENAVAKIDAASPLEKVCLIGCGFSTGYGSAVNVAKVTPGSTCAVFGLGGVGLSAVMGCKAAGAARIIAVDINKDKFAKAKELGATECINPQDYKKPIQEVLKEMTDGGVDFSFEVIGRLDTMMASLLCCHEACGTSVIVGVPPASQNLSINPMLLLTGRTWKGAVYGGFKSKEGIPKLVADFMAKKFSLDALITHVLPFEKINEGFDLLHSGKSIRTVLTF
All-trans-retinol dehydrogenase [NAD(+)] ADH4, sequence (P08319 whole entry): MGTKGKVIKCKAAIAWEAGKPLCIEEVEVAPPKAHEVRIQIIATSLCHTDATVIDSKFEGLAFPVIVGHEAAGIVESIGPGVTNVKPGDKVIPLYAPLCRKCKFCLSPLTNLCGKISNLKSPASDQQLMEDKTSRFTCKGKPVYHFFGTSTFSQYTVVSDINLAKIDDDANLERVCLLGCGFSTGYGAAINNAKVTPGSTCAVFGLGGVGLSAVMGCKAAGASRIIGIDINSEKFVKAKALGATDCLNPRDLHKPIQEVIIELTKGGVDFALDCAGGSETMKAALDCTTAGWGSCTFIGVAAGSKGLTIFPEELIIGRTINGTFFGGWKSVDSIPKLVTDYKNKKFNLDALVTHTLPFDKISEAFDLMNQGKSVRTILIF
T1 sequence (P40394 whole entry): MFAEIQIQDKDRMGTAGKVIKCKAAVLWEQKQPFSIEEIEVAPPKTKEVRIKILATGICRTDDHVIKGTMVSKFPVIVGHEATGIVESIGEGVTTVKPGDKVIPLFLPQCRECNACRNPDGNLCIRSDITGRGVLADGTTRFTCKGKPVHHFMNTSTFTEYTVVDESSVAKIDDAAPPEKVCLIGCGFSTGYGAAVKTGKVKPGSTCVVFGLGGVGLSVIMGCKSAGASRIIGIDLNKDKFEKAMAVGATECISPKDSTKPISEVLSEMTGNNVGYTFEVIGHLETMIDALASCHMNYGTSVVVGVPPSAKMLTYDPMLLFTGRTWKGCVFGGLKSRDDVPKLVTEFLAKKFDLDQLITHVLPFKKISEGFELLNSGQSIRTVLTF
Alcohol dehydrogenase 1C, sequence (P00326 whole entry): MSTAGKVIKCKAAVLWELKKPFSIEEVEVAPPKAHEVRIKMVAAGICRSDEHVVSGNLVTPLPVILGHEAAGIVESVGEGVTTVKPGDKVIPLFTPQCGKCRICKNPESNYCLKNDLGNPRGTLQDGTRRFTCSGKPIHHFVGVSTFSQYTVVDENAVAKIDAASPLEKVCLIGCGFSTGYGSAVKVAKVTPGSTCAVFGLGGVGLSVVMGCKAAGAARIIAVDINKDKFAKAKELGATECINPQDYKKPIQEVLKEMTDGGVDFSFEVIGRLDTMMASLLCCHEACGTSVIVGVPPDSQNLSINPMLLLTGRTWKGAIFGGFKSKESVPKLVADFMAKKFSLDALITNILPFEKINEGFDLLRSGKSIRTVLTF
Alcohol dehydrogenase 1A, sequence (P07327 whole entry): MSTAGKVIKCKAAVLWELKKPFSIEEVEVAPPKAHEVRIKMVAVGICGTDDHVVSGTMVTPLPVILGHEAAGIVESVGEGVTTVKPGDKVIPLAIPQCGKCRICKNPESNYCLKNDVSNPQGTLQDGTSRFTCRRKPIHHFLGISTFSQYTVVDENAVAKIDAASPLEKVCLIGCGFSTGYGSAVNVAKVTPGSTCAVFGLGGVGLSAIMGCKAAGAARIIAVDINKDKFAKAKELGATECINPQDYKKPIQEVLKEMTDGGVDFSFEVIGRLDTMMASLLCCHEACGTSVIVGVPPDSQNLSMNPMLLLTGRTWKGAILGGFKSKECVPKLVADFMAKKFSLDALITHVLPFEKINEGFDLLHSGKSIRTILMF

| Ki (Alcohol dehydrogenase 1C) [µM] | Ki [1] [µM] | Ki (Alcohol dehydrogenase) [µM] | Ki (Alcohol dehydrogenase 1A) [µM] | Ki [2] [µM] | Ki [3] [µM] | Ki [4] [µM] | SMILES |
| --- | --- | --- | --- | --- | --- | --- | --- |
| 5.8 | 1 | 12 | 3.6 | 47 | 7.1 | – | O=CNCC1CCCCC1 |
| 120 | 250 | 440 | 5.9 | 640 | – | – | O=CN(C1CCCCC1)C1CC1 |
| 160 | 4000 | 5200 | 14 | – | – | – | CCCN(C=O)C1CCCCC1 |
| 13 | 7.3 | 7.6 | 3.9 | 28 | 150 | – | O=CNC1CCCC1 |
| 15 | 19 | 2.6 | 22 | 210 | 1900 | – | CC(C)NC=O |
| 19 | 4900 | 7200 | 1.8 | 1800 | 280 | – | O=CN(C1CCC1)C1CCC1 |
| 120 | 5.5 | 10 | 5.6 | 21 | 300 | – | CCCNC=O |
| 54 | 26 | 13 | 5.5 | 180 | 340 | – | CC(C)CNC=O |
| 21 | 2800 | 1900 | 4.5 | 1700 | 191 | – | CCCN(C=O)C1CCCC1 |
| 83 | 46 | 470 | 24 | 1300 | 150 | – | CC(C)N(C=O)C1CCCCC1 |
| 100 | 11 | 16 | 7.2 | 30 | 110 | – | CCCCNC=O |
| 33 | 1500 | 1400 | 4.5 | – | – | – | CCN(C=O)C1CCCCC1 |
| 4.6 | 4600 | 110 | 0.88 | 930 | 96 | – | O=CN(C1CCCC1)C1CC1 |
| 40 | 920 | 600 | 5.5 | 4900 | 120 | – | CN(C=O)C1CCCCC1 |
| 2.1 | 1900 | 1100 | 1.9 | 960 | 31 | – | CCCCCCCN(C=O)C1CC1 |
| 1000 | 1600 | 2600 | 7.4 | – | – | – | O=CN(C1CCCC1)C1CCCC1 |
| 0.41 | 1.7 | 5.4 | 7 | 100 | 40 | – | CCCCCCC(C)NC=O (centres undefined) |
| 45 | 2.9 | 1.7 | 3.8 | – | 450 | 54 | O=CNC1CCC1 |
| 700 | 6.4 | 100 | 33 | 300 | 5200 | – | O=CNC1CC1 |
| 47 | 10000 | 8600 | 0.36 | 1100 | 360 | – | O=CN(C1CCCC1)C1CCC1 [CYCLOBUTYL(CYCLOPENTYL)FORMAMIDE] |
| 5.2 | 3.4 | – | 2.3 | 380 | 84 | – | O=CNC1CCCCC1 [CYCLOHEXYLFORMAMIDE] |
| 12 | 0.33 | 3 | 3.6 | 0.74 | 11 | – | CCCCCCCNC=O [HEPTYLFORMAMIDE] |
